In paper PMC3166448 (Urology, 2011):
“Also recorded” adds a separate entry of the source. Where a name gives a salt, the structure may show the parent alone.

What was measured:
[1] = Plasma pharmacokinetics after first IPI-504 dose; type: in vivo, human; settings: for Time of peak plasma concentration: relative to the 30-minute infusion
[2] = test system: castration-resistant prostate cancer (CRPC); settings: cited from earlier work
[3] = cited from earlier work
[4] = test system: androgen-dependent and androgen-independent prostate cancer xenografts; settings: 3 (Solit et al); cited from earlier work
[5] = test system: cytochrome P450 3A4 (CYP3A4); settings: in vitro; cited from earlier work
[6] = test system: patients with castration-resistant prostate cancer (CRPC); test: Phase 2 trial: treatment-emergent adverse events; type: in vivo, human
[7] = test system: castration-resistant prostate cancer (CRPC); test: Phase 2 trial: PSA response / antitumor outcome; type: in vivo, human
In short: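 Adults (>18 years) with progressive CRPC (two serial PSA rises or progressive radiographic metastases, serum testosterone < 50 […]). Group A was chemotherapy-naïve; Group B had radiographic metastases, progression on or intolerance to docetaxel, and ≤3 prior chemotherapy regimens. Test compound 400 mg/m2 given as a 30-min IV infusion on days 1, 4, 8 and 11 of 21-day cycles; later continuation allowed at 300 mg/m2.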

[8] = twice-weekly; cited from earlier work
[9] = 17-AAG: ref 5; IPI-504: ref 6; cited from earlier work
[10] = plasma after first IPI-504 dose 400 mg/m^2 iv
[11] = Grade ≥ 3, N=19, IPI-504 400 mg/m^2 iv
[12] = TEAE in > 25% of study population, N=19
[13] = any grade, N=19, IPI-504 400 mg/m^2 iv
[14] = of the 19 patients enrolled and treated

With `CO[C@H]1/C=C/C=C(\C)C(=O)NC2=CC(=O)C(N)=C(C[C@@H](C)C[C@H](OC)[C@H](O)[C@@H](C)/C=C(\C)[C@@H]1OC(N)=O)C2=O` [17-AG] the “mean T1/2” value [1, 10] was 5.2 h, the “Time of peak plasma concentration” value [1] was “ranging from the end of the infusion to 1.5 hours post-infusion” and the “Share of the total measured exposure” value ([1]; sum of IPI-504, 17-AAG and 17-AG without adjustment for molecular weight) was “approximately 68%”.
For `C=CCNC1=C2C[C@@H](C)C[C@H](OC)[C@H](O)[C@@H](C)/C=C(\C)[C@H](OC(N)=O)[C@@H](OC)/C=C\C=C(/C)C(=O)NC(=CC1=O)C2=O` [17-AAG, 17-allylamine-17-demethoxygeldanamycin, reference compound], the “Antitumor activity in clinical trials in patients with CRPC” value [2] is given as “negligible antitumor activity”, the “Mean AUC0-∞” value [1, 10] is given as 9,847 ng*hr/mL and the “mean T1/2” value [1, 10] is given as 1.4 h. The “Time of peak plasma concentration” value [1] was “at the end of the infusion”, the “Hepatotoxicity in phase I trials” value [3] was “dose limiting toxicity” and the “Growth of prostate cancer xenografts” value [4] was “dose-dependent growth inhibition”.
In the case of `C=CCNc1c(O)cc2c(O)c1C[C@@H](C)C[C@H](OC)[C@H](O)[C@@H](C)/C=C(\C)[C@H](OC(N)=O)[C@@H](OC)/C=C\C=C(/C)C(=O)N2` [IPI-504, retaspimycin hydrochloride], the “Involvement of CYP3A4 in metabolism” value [5] is given as “involved in the metabolism”, the “Grade 3 AST elevation in the patient who died of hepatic failure” value ([6]; 1 day before hepatic failure, at study drug administration) is given as 339 U/L and the “AST elevation (Grade 4) in the second patient” value ([6]; Cycle 1, Dose 2, from 32 U/L at baseline) is given as 863 U/L. For the same molecule, the “ALT elevation (Grade 3) in the second patient” value ([6]; Cycle 1, Dose 2, from a normal baseline level) was 659 U/L, the “AST elevation (Grade 3) in one patient” value ([6]; Cycle 2, Dose 3, prompted study drug discontinuation, returned to normal 4 days later) was 397 U/L and the “ALT Increased, patients with TEAE (Grade ≥ 3)” value [6, 11] was 1 (5) n (%). For the same molecule, the “AST Increased, patients with TEAE (Grade ≥ 3)” value [6, 11] was 2 (11) n (%), the “Anemia, patients with TEAE (Grade ≥ 3)” value [6, 11] was 1 (5) n (%) and the “Anorexia, patients with TEAE (Grade ≥ 3)” value [6, 11] was 1 (5) n (%). The “Anxiety, patients with TEAE (Grade ≥ 3)” value [6, 11] was 0 n (%), the “Arthralgia, patients with TEAE (Grade ≥ 3)” value [6, 11] was 0 n (%) and the “Back Pain, patients with TEAE (Grade ≥ 3)” value [6, 11] was 1 (5) n (%). The “Constipation, patients with TEAE (Grade ≥ 3)” value [6, 11] was 0 n (%), the “Dehydration, patients with TEAE (Grade ≥ 3)” value [6, 11] was 3 (16) n (%) and the “Diarrhea, patients with TEAE (Grade ≥ 3)” value [6, 11] was 1 (5) n (%). For the same molecule, the “Fatigue, patients with TEAE (Grade ≥ 3)” value [6, 11] was 1 (5) n (%), the “Headache, patients with TEAE (Grade ≥ 3)” value [6, 11] was 0 n (%) and the “Hypokalemia, patients with TEAE (Grade ≥ 3)” value [6, 11] was 0 n (%). The “Hyponatremia, patients with TEAE (Grade ≥ 3)” value [6, 11] was 2 (11) n (%), the “Infusion Site Pain, patients with TEAE (Grade ≥ 3)” value [6, 11] was 0 n (%) and the “Musculoskeletal Pain, patients with TEAE (Grade ≥ 3)” value [6, 11] was 0 n (%). The “Myalgia, patients with TEAE (Grade ≥ 3)” value [6, 11] was 0 n (%), the “Nausea, patients with TEAE (Grade ≥ 3)” value [6, 11] was 1 (5) n (%) and the “Pain in Extremity, patients with TEAE (Grade ≥ 3)” value [6, 11] was 0 n (%). For the same molecule, the “Pneumonia, patients with TEAE (Grade ≥ 3)” value [6, 11] was 2 (11) n (%), the “Pyrexia, patients with TEAE (Grade ≥ 3)” value [6, 11] was 0 n (%) and the “Vomiting, patients with TEAE (Grade ≥ 3)” value [6, 11] was 1 (5) n (%). For the same molecule, the “Anorexia, share of study population” value [6, 12] was 26%, the “Arthralgia, share of study population” value [6, 12] was 26% and the “ALT Increased, patients with any TEAE” value [6, 13] was 2 (11) n (%). The “AST Increased, patients with any TEAE” value [6, 13] was 2 (11) n (%), the “Anemia, patients with any TEAE” value [6, 13] was 4 (21) n (%) and the “Anorexia, patients with any TEAE” value [6, 13] was 5 (26) n (%). The “Anxiety, patients with any TEAE” value [6, 13] was 2 (11) n (%), the “Arthralgia, patients with any TEAE” value [6, 13] was 5 (26) n (%) and the “Back Pain, patients with any TEAE” value [6, 13] was 2 (11) n (%). For the same molecule, the “Constipation, patients with any TEAE” value [6, 13] was 4 (21) n (%), the “Dehydration, patients with any TEAE” value [6, 13] was 4 (21) n (%) and the “Diarrhea, patients with any TEAE” value [6, 13] was 8 (42) n (%). The “Fatigue, patients with any TEAE” value [6, 13] was 6 (32) n (%), the “Headache, patients with any TEAE” value [6, 13] was 2 (11) n (%) and the “Hypokalemia, patients with any TEAE” value [6, 13] was 2 (11) n (%). For the same molecule, the “Hyponatremia, patients with any TEAE” value [6, 13] was 2 (11) n (%), the “Infusion Site Pain, patients with any TEAE” value [6, 13] was 4 (21) n (%) and the “Musculoskeletal Pain, patients with any TEAE” value [6, 13] was 3 (16) n (%). The “Myalgia, patients with any TEAE” value [6, 13] was 3 (16) n (%), the “Pain in Extremity, patients with any TEAE” value [6, 13] was 4 (21) n (%) and the “Pneumonia, patients with any TEAE” value [6, 13] was 2 (11) n (%). The “Pyrexia, patients with any TEAE” value [6, 13] was 3 (16) n (%), the “Vomiting, patients with any TEAE” value [6, 13] was 4 (21) n (%) and the “Nausea, patients with any TEAE” value ([6]; any grade, N=19, IPI-504 400 mg/m^2 iv days 1, 4, 8, 11 of 21-day cycle) was 9 (47) n (%). The “Patients reported with treatment-emergent AEs (TEAEs), number” value [6, 14] was 18 patients, the “Patients whose TEAEs resulted in death, percent” value [6, 14] was 11% and the “Patients with CTCAE Grade 3 or higher TEAEs, number” value [6, 14] was 11 patients. The “Patients with CTCAE Grade 3 or higher TEAEs, percent” value [6, 14] was 58%, the AUC ([1]; human, in vivo, 400 mg/m^2) was 26400 ng·h/mL and the AUC(0-inf) ([1]; human, in vivo, iv, 400 mg/m2) was 11700 ng·h/mL. For the same molecule, the “Time of peak plasma concentration” value [1] was “at the end of the infusion”, the “Patients achieving ≥ 50% post-treatment decline in PSA (PSA response)” value ([7]; Groups A and B, N=19) was “No PSA responses; also recorded: No patients” and the “PSA decline from baseline in one patient” value ([7]; one Group A (chemotherapy-naïve) patient) was 48%. The “Time on treatment of the patient with PSA decline” value ([7]; one Group A patient) was 9 cycles, the “Time on study until discontinuation due to disease progression” value ([7]; one Group A patient, after the interim analysis) was “approximately 2 years” and the Overall antitumor activity ([7]; single agent, 400 mg/m^2) was “minimal effect on PSA or tumor burden; also recorded: negligible antitumor activity”. For the same molecule, the “Maximum tolerated dose as a single agent” value [8] was at least 400 mg/m^2 and the Solubility [9] was “water-soluble”.
